In ChEMBL document CHEMBL1255259, “Phosphorothioate-modified oligodeoxynucleotides inhibit human cytomegalovirus replication by blocking virus entry” (Antimicrob Agents Chemother, 2008):
Calls of active or inactive are those of the source. The rule behind the calls is not given here.

Experiments:
Human alphaherpesvirus 1 [1] = test: Antimicrobial activity against Human herpesvirus 1 infected in compound pretreated HELF assessed as inhibition of viral replication at 1 uM; assay type: functional, organism-based
Procedure, shortened: (§1)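 HELF pretreated with ODN (0.1 or 1 μM) 1 h before infection with a clinical HSV-1 isolate at MOI 0.1; ODN kept in medium after 2 h adsorption. Harvest at 48 h p.i., sonication, plaque titration on Vero cells. Means ± SD of three independent experiments.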

Human betaherpesvirus 5 [2] = test: Antimicrobial activity against 0.1 uM compound pretreated Human cytomegalovirus AD169 infected in HELF assessed as reduction in viral titer 37 degC; assay type: functional, organism-based
Procedure, shortened: (§2)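 HCMV AD169 (10^4 PFU) incubated with ODN at 0.1 μM at 4 or 37°C for various times; samples then diluted to bring ODN below an antivirally active level; residual infectivity titrated by plaque assay on HELF. Means ± SD of three independent experiments.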

[3] = Cytotoxicity against HELF assessed as cell viability by MTT assay after 6 days at <=10 uM; assay type: cell-based; conditions: human, 144 h
Procedure, shortened: (§3)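 HELF exposed to rising ODN concentrations (up to 10 μM) for 6 days; viable cells measured by MTT. CC50 taken as concentration that cuts viability to 50%.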

[4] = Cytotoxicity against HELF assessed as cell viability after 6 days by MTT assay; assay type: cell-based; conditions: human, HELF cells; procedure, shortened: as §3
Human betaherpesvirus 5 [5] = test: Antimicrobial activity against Human cytomegalovirus AD169 infected in HELF assessed as inhibition of viral replication at 1 uM measured after 6 days post-infection; assay type: functional, organism-based
unidentified adenovirus = test: Antimicrobial activity against unidentified adenovirus infected in compound pretreated HELF assessed as inhibition of viral replication; assay type: functional, organism-based
Procedure, shortened: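 HELF pretreated 1 h with ODN (0.1 or 1 μM), infected with an adenovirus clinical isolate (MOI 1); ODN kept after 2 h adsorption. Harvest at 4 days p.i., sonication, plaque titration on HELF. Means ± SD, three experiments.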

Human betaherpesvirus 5 [6] = test: Antimicrobial activity against Human cytomegalovirus AD169 infected in HELF assessed as inhibition of viral replication at 0.1 uM measured after 6 days post-infection; assay type: functional, organism-based
[7] = test system: Vesicular stomatitis Indiana virus; test: Antimicrobial activity against Vesicular stomatitis Indiana virus infected in compound pretreated HELF assessed as inhibition of viral replication; assay type: functional, organism-based
Procedure, shortened: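 HELFs exposed to ODN (0.1 or 1 μM) for 1 h, then infected with VSV serotype Indiana at MOI 1 (2 h adsorption, 37°C). ODN kept in the medium until 48 h p.i. Cells and supernatants were pooled, sonicated and titrated by plaque assay on HELFs. Data are means ± standard deviations of three independent experiments, duplicate wells.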

Human betaherpesvirus 5 [8] = test: Antimicrobial activity against Human cytomegalovirus AD169 infected in compound pretreated HELF assessed as inhibition of viral replication measured after 6 days post-infection; assay type: functional, organism-based; conditions: Human betaherpesvirus 5, AD169, HELF
Procedure, shortened: (§4)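 HELF pretreated with ODN 1 h before infection with HCMV AD169 (MOI 1); ODN kept in medium after 2 h adsorption at 37°C. At 6 days p.i., cells plus supernatants sonicated and titrated by plaque assay on HELF; plaques counted microscopically, expressed as PFU/ml (log10) or % of control. IC50/IC90 by linear regression; duplicate wells, three independent experiments, means ± SD.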

Human betaherpesvirus 5 [9] = test: Antimicrobial activity against Human cytomegalovirus AD169 infected in 0.1 uM compound pretreated HELF assessed as inhibition of viral replication measured after 6 days post-infection; assay type: functional, organism-based; procedure, shortened: as §4
Human betaherpesvirus 5 [10] = test: Antimicrobial activity against Human cytomegalovirus AD169 infected in 1 uM compound pretreated HELF assessed as inhibition of viral replication measured after 6 days post-infection; assay type: functional, organism-based; procedure, shortened: as §4
Human betaherpesvirus 5 [11] = test: Antimicrobial activity against 0.1 uM compound pretreated Human cytomegalovirus AD169 infected in HELF assessed as reduction in viral titer at 4 degC; assay type: functional, organism-based; procedure, shortened: as §2
Human alphaherpesvirus 1 [12] = test: Antimicrobial activity against Human herpesvirus 1 infected in compound pretreated HELF assessed as inhibition of viral replication at 0.1 uM; assay type: functional, organism-based; procedure, shortened: as §1
Human betaherpesvirus 5 [13] = test: Antimicrobial activity against Human herpesvirus 5 strain AD169 infected in HELF assessed as pp65 nuclear localization at 0.1 uM after 2 hrs […]; assay type: functional, organism-based
[14] = Antimicrobial activity against Murine cytomegalovirus (strain Smith) infected in compound pretreated mouse NIH 3T3 cells assessed as inhibition of viral replication; assay type: functional, cell-based; conditions: Murid betaherpesvirus 1, NIH3T3
Procedure, shortened: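 NIH 3T3 pretreated 1 h with ODN, infected with MCMV Smith (MOI 1); ODN kept after 2 h adsorption at 37°C. Harvest at 6 days p.i., sonication, plaque assay on NIH 3T3; IC50 from plaque reduction. Means ± SD, three experiments.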

Human betaherpesvirus 5 [15] = test: Antimicrobial activity against Human cytomegalovirus AD169 infected in compound pretreated HELF measured as immediate early 2 mRNA level by RT-PCR; assay type: functional, organism-based
Human betaherpesvirus 5 [16] = test: Antimicrobial activity against Human cytomegalovirus AD169 infected in compound pretreated HELF measured as immediate early 1 mRNA level by RT-PCR; assay type: functional, organism-based

Cc1cn([C@H]2C[C@H](OP(O)(O)=S)[C@@H](COP(O)(=S)O[C@H]3C[C@H](n4cc(C)c(=O)[nH]c4=O)O[C@@H]3COP(O)(=S)O[C@H]3[C@@H](O)[C@H](n4ccc(N)nc4=O)O[C@@H]3COP(O)(=S)O[C@H]3[C@@H](O)[C@H](n4cnc5c(=O)[nH]c(N)nc54)O[C@@H]3COP(O)(=S)O[C@H]3C[C@H](n4cc(C)c(=O)[nH]c4=O)O[C@@H]3COP(O)(=S)O[C@H]3[C@@H](O)[C@H](n4cnc5c(=O)[nH]c(N)nc54)O[C@@H]3COP(O)(=S)O[C@H]3C[C@H](n4cc(C)c(=O)[nH]c4=O)O[C@@H]3COP(O)(=S)O[C@H]3C[C@H](n4cc(C)c(=O)[nH]c4=O)O[C@@H]3COP(O)(=S)O[C@H]3C[C@H](n4cc(C)c(=O)[nH]c4=O)O[C@@H]3COP(O)(=S)O[C@H]3C[C@H](n4cc(C)c(=O)[nH]c4=O)O[C@@H]3COP(O)(=S)O[C@H]3[C@@H](O)[C@H](n4ccc(N)nc4=O)O[C@@H]3COP(O)(=S)O[C@H]3[C@@H](O)[C@H](n4cnc5c(=O)[nH]c(N)nc54)O[C@@H]3COP(O)(=S)O[C@H]3C[C@H](n4cc(C)c(=O)[nH]c4=O)O[C@@H]3COP(O)(=S)O[C@H]3[C@@H](O)[C@H](n4cnc5c(=O)[nH]c(N)nc54)O[C@@H]3COP(O)(=S)O[C@H]3C[C@H](n4cc(C)c(=O)[nH]c4=O)O[C@@H]3COP(O)(=S)O[C@H]3C[C@H](n4cc(C)c(=O)[nH]c4=O)O[C@@H]3COP(O)(=S)O[C@H]3C[C@H](n4cc(C)c(=O)[nH]c4=O)O[C@@H]3COP(O)(=S)O[C@H]3C[C@H](n4cc(C)c(=O)[nH]c4=O)O[C@@H]3COP(O)(=S)O[C@H]3[C@@H](O)[C@H](n4ccc(N)nc4=O)O[C@@H]3COP(O)(=S)O[C@H]3[C@@H](O)[C@H](n4cnc5c(=O)[nH]c(N)nc54)O[C@@H]3COP(O)(=S)O[C@H]3C[C@H](n4cc(C)c(=O)[nH]c4=O)O[C@@H]3COP(O)(=S)O[C@H]3[C@@H](O)[C@H](n4ccc(N)nc4=O)O[C@@H]3COP(O)(=S)O[C@H]3[C@@H](O)[C@H](n4cnc5c(=O)[nH]c(N)nc54)O[C@@H]3COP(O)(=S)O[C@H]3C[C@H](n4cc(C)c(=O)[nH]c4=O)O[C@@H]3CO)O2)c(=O)[nH]c1=O (some centres not stated)
inhibition (Human alphaherpesvirus 1 [1]): inactive
inhibition (Human betaherpesvirus 5 [2]): inactive
Activity [3]: Non-toxic
CC50 at 144 h [4]: > 10000 nM
inhibition (Human betaherpesvirus 5 [5]): inactive
inhibition (unidentified adenovirus): inactive
inhibition (Human betaherpesvirus 5 [6]): inactive
inhibition [7]: inactive
IC50 (Human betaherpesvirus 5 [8]): 30 nM
IC90 (Human betaherpesvirus 5 [8]): 220 nM
inhibition (Human betaherpesvirus 5 [9]): Active
inhibition (Human betaherpesvirus 5 [10]): Active
inhibition (Human betaherpesvirus 5 [11]): inactive
inhibition (Human alphaherpesvirus 1 [12]): inactive
inhibition (Human betaherpesvirus 5 [13]): Active
IC50 [14]: 20 nM

Cc1cn([C@H]2C[C@H](OP(O)(O)=S)[C@@H](COP(O)(=S)O[C@H]3C[C@H](n4cc(C)c(=O)[nH]c4=O)O[C@@H]3COP(O)(=S)O[C@H]3C[C@H](n4cc(C)c(=O)[nH]c4=O)O[C@@H]3COP(O)(=S)O[C@H]3C[C@H](n4cc(C)c(=O)[nH]c4=O)O[C@@H]3COP(O)(=S)O[C@H]3[C@@H](O)[C@H](n4cnc5c(=O)[nH]c(N)nc54)O[C@@H]3COP(O)(=S)O[C@H]3[C@@H](O)[C@H](n4ccc(N)nc4=O)O[C@@H]3COP(O)(=S)O[C@H]3C[C@H](n4cc(C)c(=O)[nH]c4=O)O[C@@H]3COP(O)(=S)O[C@H]3[C@@H](O)[C@H](n4cnc5c(=O)[nH]c(N)nc54)O[C@@H]3COP(O)(=S)O[C@H]3[C@@H](O)[C@H](n4cnc5c(=O)[nH]c(N)nc54)O[C@@H]3COP(O)(=S)O[C@H]3[C@@H](O)[C@H](n4ccc(N)nc4=O)O[C@@H]3COP(O)(=S)O[C@H]3C[C@H](n4cc(C)c(=O)[nH]c4=O)O[C@@H]3COP(O)(=S)O[C@H]3C[C@H](n4cc(C)c(=O)[nH]c4=O)O[C@@H]3COP(O)(=S)O[C@H]3C[C@H](n4cc(C)c(=O)[nH]c4=O)O[C@@H]3COP(O)(=S)O[C@H]3C[C@H](n4cc(C)c(=O)[nH]c4=O)O[C@@H]3COP(O)(=S)O[C@H]3C[C@H](n4cc(C)c(=O)[nH]c4=O)O[C@@H]3COP(O)(=S)O[C@H]3[C@@H](O)[C@H](n4cnc5c(=O)[nH]c(N)nc54)O[C@@H]3COP(O)(=S)O[C@H]3[C@@H](O)[C@H](n4ccc(N)nc4=O)O[C@@H]3COP(O)(=S)O[C@H]3C[C@H](n4cc(C)c(=O)[nH]c4=O)O[C@@H]3COP(O)(=S)O[C@H]3[C@@H](O)[C@H](n4cnc5c(=O)[nH]c(N)nc54)O[C@@H]3COP(O)(=S)O[C@H]3[C@@H](O)[C@H](n4ccc(N)nc4=O)O[C@@H]3COP(O)(=S)O[C@H]3C[C@H](n4cc(C)c(=O)[nH]c4=O)O[C@@H]3CO)O2)c(=O)[nH]c1=O (some centres not stated)
inhibition (Human alphaherpesvirus 1 [1]): inactive
inhibition (Human betaherpesvirus 5 [2]): inactive
Activity [3]: Non-toxic
CC50 at 144 h [4]: > 10000 nM
inhibition (Human betaherpesvirus 5 [5]): inactive
inhibition (unidentified adenovirus): inactive
inhibition (Human betaherpesvirus 5 [15]): Active
inhibition (Human betaherpesvirus 5 [6]): inactive
inhibition [7]: inactive
IC50 (Human betaherpesvirus 5 [8]): 25 nM
IC90 (Human betaherpesvirus 5 [8]): 65 nM
inhibition (Human betaherpesvirus 5 [9]): Active
inhibition (Human betaherpesvirus 5 [16]): Active
inhibition (Human betaherpesvirus 5 [10]): Active
inhibition (Human betaherpesvirus 5 [11]): inactive
inhibition (Human alphaherpesvirus 1 [12]): inactive
